What all share (type): functional
Assay [1] has as its system Rattus norvegicus. Nature of the assay: Inhibition of carrageenan edema in rats was determined after peroral administration of 100 mg/kg. The following applies: route oral. In short, it runs like this:
(§1)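 Male Wistar rats (150–175 g) dosed orally, in mg/kg, as a suspension in 0.5% carboxymethylcellulose (1 mL/kg), 1 h before subplantar injection of 0.1 mL of 1% Type 402 carrageenin. Paw edema measured by electronic plethysmography at 3 h. Swelling (3 h minus 0 h) per rat; treated-group mean expressed as percent of vehicle-control mean.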

Assay [2] is filed under the species Rattus norvegicus. The assay is described as follows: Inhibition of the development of adjuvant-induced polyarthritis in rats was determined.
Assay [3] relates to Rattus norvegicus. Nature of the assay: Nonnarcotic analgesic effect was determined after peroral administration in rats. The following applies: po, read-out: MED.
Assay [4] concerns Rattus norvegicus. Nature of the assay: Bronchoconstrictor effect of bradykinin was determined after intravenous administration in rats.
Assay [5] has as its system Rattus norvegicus. The assay is described as follows: Inhibition of carrageenan edema in adrenalectomized rats was determined after peroral administration. The conditions noted are these: po. Put shortly: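 Carrageenin paw edema run as in intact rats, but male Wistar rats were bilaterally adrenalectomized under ether and allowed 7 days to recover. They drank 1.0% NaCl plus 2.5% dextrose and ate standard chow. Oral dosing in 0.5% CMC 1 h before subplantar 1% carrageenin. Plethysmographic swelling at 3 h, as percent of vehicle-treated controls.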

In assay [6] the test system is Rattus norvegicus. Nature of the assay: Inhibition of carrageenan edema in normal rats was determined after peroral administration. The conditions noted are these: po. In short, it runs like this:
as §1

The test system of assay [7] is Rattus norvegicus. Nature of the assay: Bronchoconstrictor effect of bradykinin was determined after intravenous administration in rats.
The subject of assay [8] is Rattus norvegicus. The assay is described as follows: Nonnarcotic analgesic effect was determined after peroral administration in rats. The following applies: po, read-out: MED.

The values that follow come from ChEMBL document CHEMBL1122137, “Antiinflammatory properties of 8-aryl-5-isopropyl-2H-1,3-dioxolo[4,5-g]quinazolin-6(5H)-ones and -thiones” (1982).

Each structure is given as a SMILES string.

In the case of `CC(C)n1c(=O)nc(-c2ccc(OCc3ccccc3)cc2)c2cc3c(cc21)OCO3`, the inhibition in vivo at 100 mg/kg in the assay on Rattus norvegicus [1] amounted to 17%.

The compound `CC(C)n1c(=S)nc(-c2ccc(F)cc2)c2cc3c(cc21)OCO3` registered an inhibition in vivo at 100 mg/kg with Rattus norvegicus [1] of 49%.

Turning to `CC(C)n1c(=O)nc(-c2cccc(F)c2)c2cc3c(cc21)OCO3`, the ED50 came to 9 mg/kg in the assay listed under Rattus norvegicus [2]; 0.05 mg/kg in the assay on Rattus norvegicus [4]; 14 mg/kg in the assay with Rattus norvegicus [5]; 9 mg/kg with Rattus norvegicus [1]; 9 mg/kg in the assay with Rattus norvegicus [6]. For the same compound, the minimal effective dose with Rattus norvegicus [3] came out at 11 mg/kg.

In the assay with Rattus norvegicus [1], `CC(C)n1c(=S)nc(-c2cccc(F)c2)c2cc3c(cc21)OCO3` displayed an inhibition in vivo at 100 mg/kg of 36%.

`CC(C)n1c(=S)nc(-c2cccc([N+](=O)[O-])c2)c2cc3c(cc21)OCO3` displayed an inhibition in vivo at 100 mg/kg with Rattus norvegicus [1] of 0%.

Turning to `CC(C)n1c(=O)nc(-c2ccccc2)c2cc3c(cc21)OCO3`, the ED50 with Rattus norvegicus [7] is 0.012 mg/kg; in the assay listed under Rattus norvegicus [2], 3 mg/kg; in the assay with Rattus norvegicus [5] it was 9 mg/kg; in the assay with Rattus norvegicus [1], 7 mg/kg; in the assay with Rattus norvegicus [6], 8 mg/kg. In addition, in the assay on Rattus norvegicus [3], the minimal effective dose is 50 mg/kg.

Turning to `CC(C)n1c(=O)nc(-c2cccc([N+](=O)[O-])c2)c2cc3c(cc21)OCO3`, in the assay on Rattus norvegicus [1], 100 mg/kg produced 28% inhibition in vivo.

Regarding `CC(C)n1c(=O)nc(-c2ccc(C(=O)O)cc2)c2cc3c(cc21)OCO3`, the inhibition in vivo at 100 mg/kg in the assay with Rattus norvegicus [1] was determined as 33%.

With `CC(C)n1c(=O)nc(-c2ccc(F)cc2)c2cc3c(cc21)OCO3`, the ED50 in the assay with Rattus norvegicus [7] turned out to be 0.17 mg/kg; in the assay filed under Rattus norvegicus [2] it was 6 mg/kg; in the assay on Rattus norvegicus [5] it was 20 mg/kg; with Rattus norvegicus [1], 8 mg/kg; in the assay on Rattus norvegicus [6] it was 8 mg/kg. Further, in the assay with Rattus norvegicus [3], the minimal effective dose turned out to be 4 mg/kg.

In the assay with Rattus norvegicus [1], `Cc1ccccc1C1NC(=O)N(C(C)C)c2cc3c(cc21)OCO3` (stereo unspecified) returned an ED50 of 50 mg/kg.

Regarding `COc1cccc(-c2nc(=O)n(C(C)C)c3cc4c(cc23)OCO4)c1`, the inhibition in vivo at 100 mg/kg in the assay with Rattus norvegicus [1] amounted to 12%.

`CC(C)n1c(=O)nc(-c2ccc3c(c2)OCO3)c2cc3c(cc21)OCO3`: testing at 100 mg/kg with Rattus norvegicus [1] gave an inhibition in vivo of 21%.

Compound `Cc1ccc(-c2nc(=O)n(C(C)C)c3cc4c(cc23)OCO4)cc1` had an inhibition in vivo at 100 mg/kg in the assay with Rattus norvegicus [1] of 22%.

Compound `Cc1ccccc1-c1nc(=O)n(C(C)C)c2cc3c(cc12)OCO3` yielded an ED50 with Rattus norvegicus [1] of 65 mg/kg.

As for `CC(C)n1c(=O)nc(-c2ccccc2[N+](=O)[O-])c2cc3c(cc21)OCO3`, the ED50 in the assay with Rattus norvegicus [1] came to 39 mg/kg.

With `CC(C)c1ccc(-c2nc(=S)n(C(C)C)c3cc4c(cc23)OCO4)cc1`, in the assay with Rattus norvegicus [1], 100 mg/kg produced 10% inhibition in vivo.

With `CC(C)n1c(=O)nc(-c2ccc(Cl)c(Cl)c2)c2cc3c(cc21)OCO3`, the inhibition in vivo at 100 mg/kg in the assay on Rattus norvegicus [1] turned out to be 30%.

In the case of `CC(C)n1c(=S)nc(-c2ccccc2)c2cc3c(cc21)OCO3`, the ED50 in the assay with Rattus norvegicus [7] amounted to 0.047 mg/kg; in the assay filed under Rattus norvegicus [2], 6 mg/kg; in the assay on Rattus norvegicus [1] it was 7 mg/kg; with Rattus norvegicus [6], 7 mg/kg.

Take `COc1ccc2c(c1)c(CC(=O)O)c(C)n2C(=O)c1ccc(Cl)cc1` [INDOMETHACIN]: the ED50 came to 0.1 mg/kg in the assay listed under Rattus norvegicus [2], 6 mg/kg in the assay with Rattus norvegicus [5], 5 mg/kg in the assay on Rattus norvegicus [1] and 5 mg/kg in the assay with Rattus norvegicus [6]. Further, the minimal effective dose with Rattus norvegicus [8] amounted to 4 mg/kg.

Take `CCCCC1C(=O)N(c2ccccc2)N(c2ccccc2)C1=O` [PHENYLBUTAZONE]: the ED50 in the assay listed under Rattus norvegicus [2] turned out to be 5 mg/kg; in the assay with Rattus norvegicus [5], 30 mg/kg; in the assay on Rattus norvegicus [1], 25 mg/kg; in the assay with Rattus norvegicus [6], 25 mg/kg. Also, in the assay with Rattus norvegicus [8], the minimal effective dose was found to be 9 mg/kg.

For `Cc1ccc2c(-c3ccccc3)nc(=O)n(C(C)C)c2c1` [PROQUAZONE], the ED50 in the assay filed under Rattus norvegicus [2] amounted to 1 mg/kg; with Rattus norvegicus [5], 6 mg/kg; with Rattus norvegicus [1], 5 mg/kg; with Rattus norvegicus [6], 5 mg/kg. Further, the minimal effective dose in the assay with Rattus norvegicus [8] is 1 mg/kg.
